Assay results of several laboratories.
Each line is one published result; the experiments were not run side by side.
Effect on: cell growth or viability

Compound	cell line	technique	time	CC50 [µM]
CNC(=O)CN1C(=O)Cc2c([nH]c3ccc(Br)cc23)-c2ccc(Cl)cc21	J774	WST-1	24 h	≤ 100
C[C@H]1[C@@H](O)O[C@@H]2O[C@@]3(C)CC[C@H]4[C@H](C)CC[C@@H]1[C@@]24OO3	J774	ATP luminescence	72 h	51.3
CC1CCCN(S(=O)(=O)c2nc(-c3ccc(Br)cc3)oc2-c2ccc(Cl)cc2)C1 (centres unmarked)	HFF	ATP luminescence		41.9
O=C(CN1C(=O)Cc2c([nH]c3ccc(Br)cc23)-c2ccc(Cl)cc21)NCCN1CCNCC1	J774	WST-1	24 h	≥ 100
Cc1ccc(-c2nc(C#N)c(N(C)S(=O)(=O)c3ccc(C)cc3)o2)cc1	HFF	ATP luminescence		83.8
O=C1c2ccccc2C(c2ccccc2F)C(=O)N1O (centres unmarked)	HFF	MTS	7 days	26
Nc1nc2c(ncn2COCCO)c(=O)[nH]1	HFF	ATP luminescence	14 days	> 150
O=c1[nH]c2cc(-c3ccc(Cl)cc3)ccc2c(=O)n1O	HFF	MTS	7 days	> 50
O=C(CN1C(=O)Cc2c([nH]c3ccc(Br)cc23)-c2ccc(Cl)cc21)NCCN1CCCCC1	J774	WST-1	24 h	≤ 10
O=c1[nH]c2cc(-c3ccccc3)ccc2c(=O)n1O	HFF	MTS	7 days	29
Nc1nc(O)c2ncn(COC(CO)CO)c2n1	HFF	ATP luminescence		> 150
